Where two headings read alike, the source gives them in different places.
Tested on: NSCLC cell lines (A549, H23 and H358)
Assay: Cell viability, modified MTT assay, 24 h
Format: cell-based, human
Details: read-out: 24 h-IC50
In short: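 ATCC-sourced A549 (p53 wild-type), H23 (p53-mutant) and H358 (p53-null) cells were grown per ATCC. Viability after 24 h exposure to test compound or sulindac metabolites was measured by modified MTT assay. 24-h IC50 was derived from viability curves.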

SMILES: CC1=C(CC(=O)O)c2cc(F)ccc2/C1=C\c1ccc(S(C)(=O)=O)cc1 [sulindac sulfone]
- IC50 (range among A549, H23 and H358 cells): 566 to 1900 µM

SMILES: CC1=C(CC(=O)O)c2cc(F)ccc2/C1=C\c1ccc([S+](C)[O-])cc1 (stereo not drawn) [sulindac]
- IC50 (Homo sapiens, 24 h): > 1000 µM

SMILES: CSc1ccc(/C=C2/C(C)=C(CC(=O)O)c3cc(F)ccc32)cc1 [sulindac sulfide]
- IC50 (Homo sapiens, 24 h): 159 to 222 µM
